Data set [1] can be described thus: Aqueous Solubility of compound at pH 7 measured after 10 mins by HPLC-UV analysis. Format: physicochemical. To be noted: buffer.
A short description of data set [2]: Selectivity index, ratio of CC50 for cytotoxicity against human Huh7.5 cells to EC50 for antiviral activity against Hepatitis C virus infected in human Huh7.5 cells. The following applies: read-out: Ratio CC50/EC50. The data set is classed as toxicity, cell-based.
A short description of data set [3]: (§1) Cytotoxicity against human Huh7.5 cells assessed as inhibition of cell growth measured after 96 hrs by MTT assay. Format: toxicity, cell-based, Huh-7.5. The following applies: Huh7.5 cells. Put shortly: (§2)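 Huh7.5 cells in DMEM with 10% heat-inactivated FBS, seeded at 3.0 × 10⁴ cells/cm²; after 24 h, fresh medium with compound added (DMSO stocks, eight 1:5 serial dilutions).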

In a further data set the test system is Hepatitis C virus. In words: Antiviral activity against Hepatitis C virus infected in human Huh7.5 cells assessed as inhibition of viral replication incubated for 72 hrs by qRT-PCR analysis. Format: functional, organism-based, Hepacivirus hominis. To be noted: Huh7.5, 72 h.
Data set [4] deals with DNA dC->dU-editing enzyme APOBEC-3G (Homo sapiens) (UniProt Q9HC16). The data set is described as follows: Inhibition of Vif-mediated human A3G degradation in HEK-293T cells cotransfected with hA3G and Vif at 20 uM by western blot analysis relative to control. Format: cell-based. The method, boiled down: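 293T cells cotransfected with hA3G and Vif expression vectors, then treated with compounds at 20 μM; MG132 proteasome inhibitor as positive control, DMSO-treated cells as comparator for hA3G degradation.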

For a further data set, the system named is Huh-7.5. Described as §1. The following applies: huh-7.5, 96 h. The data set is classed as toxicity, cell-based. Put shortly:
as §2

Data set [5] in a line: Acute toxicity in ip dosed Kunming mouse assessed as lethal dose measured after 7 days. The data set is classed as organism-based. The following applies: in vivo, 168 h, time 7 day. Put shortly: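 Single intraperitoneal dose at 50, 100, 150 or 200 mg/kg, n = 6 per group. Animals watched closely for 7 days. Median lethal dose (LD₅₀) estimated from deaths across the dose groups.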

Some results are limits rather than exact numbers.

Sequence of DNA dC->dU-editing enzyme APOBEC-3G (Homo sapiens) (Q9HC16 whole entry): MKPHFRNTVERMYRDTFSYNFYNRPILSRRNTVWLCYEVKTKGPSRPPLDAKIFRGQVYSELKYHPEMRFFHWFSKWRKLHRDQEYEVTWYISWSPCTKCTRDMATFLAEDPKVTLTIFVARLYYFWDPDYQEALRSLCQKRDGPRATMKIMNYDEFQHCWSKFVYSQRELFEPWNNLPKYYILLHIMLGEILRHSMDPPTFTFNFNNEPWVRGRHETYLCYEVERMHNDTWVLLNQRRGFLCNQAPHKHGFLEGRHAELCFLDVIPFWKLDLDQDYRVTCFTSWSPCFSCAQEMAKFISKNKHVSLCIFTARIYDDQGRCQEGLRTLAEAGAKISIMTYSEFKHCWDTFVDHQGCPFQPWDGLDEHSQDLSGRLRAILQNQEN

`CN(C)C1CN(Cc2ccc(NC(=O)c3ccc(OCCCl)c([N+](=O)[O-])c3)cc2C(F)(F)F)C1.Cl`: the solubility at 10 min in data set [1] was found to be 7800 µg/mL.

For the compound `CN1CCN(Cc2ccc(NC(=O)c3ccc(OCCCCl)c([N+](=O)[O-])c3)cn2)CC1`, the selectivity ratio in data set [2] was 151. For the same compound, the cytotoxic concentration (CC50) at 96 h in data set [3] is 12.6 µM. For the same compound, in the data set on Hepatitis C virus, the EC50 came to 83 nM.

In the case of `CCCOc1ccc(C(=O)Nc2ccc(OC)cc2)cc1NC(=O)CC`, the inhibition in data set [4] was 25%. Further, the selectivity ratio in data set [2] came out at 68. Moreover, in the data set with Huh-7.5, the CC50 turned out to be 106 µM. In addition, the EC50 in the data set with Hepatitis C virus amounted to 1550 nM.

In the case of `CCC(=O)Nc1cc(C(=O)Nn2c(C)nnc2S)ccc1OC`, the inhibition in data set [4] is more than 50%. The selectivity ratio in data set [2] is more than 14. Moreover, in the data set on Huh-7.5, the CC50 is more than 200 µM. Besides, the EC50 in the data set on Hepatitis C virus is 14400 nM.

`CCOc1ccc(C(=O)Nc2ccc(OC)cc2)cc1NC(=O)CC` had an inhibition in data set [4] of 25%. Besides, the selectivity ratio in data set [2] amounted to 48. Moreover, the CC50 in the data set on Huh-7.5 worked out at 73.2 µM. The EC50 with Hepatitis C virus was found to be 1470 nM.

As to `CC(C)Oc1ccc(C(=O)Nc2ccc(CN3CCN(C)CC3)c(C(F)(F)F)c2)cc1[N+](=O)[O-]`, the inhibition in data set [4] is less than 25%. Also, the selectivity ratio in data set [2] worked out at 39. The CC50 with Huh-7.5 amounted to 3.5 µM. The 50% effective concentration (EC50) with Hepatitis C virus came out at 95 nM.

Consider `CN1CCN(Cc2ccc(NC(=O)c3ccc(OCCCCl)c([N+](=O)[O-])c3)cc2C(F)(F)F)CC1`, for which the selectivity ratio in data set [2] was determined as 154. The CC50 with Huh-7.5 turned out to be 6.8 µM. For the same compound, the LD50 in data set [5] is less than 100 mg/kg. The half-maximal effective concentration (EC50) in the data set with Hepatitis C virus was determined as 44 nM.

Compound `CCC(=O)Nc1cc(C(=O)Nc2ccc(OC)cc2)ccc1OCCCN1CCN(C)CC1` came in with an inhibition in data set [4] of more than 50%. For the same compound, in data set [2], the selectivity ratio amounted to 9.4. Besides, the CC50 with Huh-7.5 came out at 126 µM. In addition, the concentration giving a half-maximal response (EC50) in the data set on Hepatitis C virus came to 13500 nM.

Values taken from ChEMBL document CHEMBL5046236, “Synthesis and structure-activity relationship study of new biaryl amide derivatives and their inhibitory effects against hepatitis C virus” (Eur J Med Chem, 2022).
